Test results taken from ChEMBL document CHEMBL2407075, “Sulphonamido-quinoxalines: search for anticancer agent” (Eur J Med Chem, 2013).

What was measured:
Assay type in all cases: functional
ACHN = assay: Growth inhibition of human ACHN cells assessed as cell growth at 10^-6 M after 48 hrs by sulforhodamine B assay; conditions: read-out: Activity
Outline: (§1)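 Five-dose NCI-60 run (0.01, 0.1, 1, 10 and 100 µM, as 10-fold dilutions from a DMSO stock made at 400× the top final level). Cells were grown in RPMI 1640 with 5% FBS and 2 mM glutamine and plated for 24 h. They were then exposed for 48 h at 37 °C and 5% CO2. TCA fixation was followed by SRB staining with A515 read-out. Percent growth was taken relative to time-zero and control plates.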

T47D = assay: Growth inhibition of human T47D cells assessed as cell growth at 10^-5 M after 48 hrs by sulforhodamine B assay; conditions: read-out: Activity
RXF 393 [1] = assay: Growth inhibition of human RXF393 cells assessed as cell growth at 10^-8 M after 48 hrs by sulforhodamine B assay; conditions: RXF 393, 48 h, read-out: Activity
K562 [2] = assay: Growth inhibition of human K562 cells assessed as cell growth at 10^-7 M after 48 hrs by sulforhodamine B assay; conditions: K562, 48 h, read-out: Activity
K562 [3] = assay: Growth inhibition of human K562 cells assessed as cell growth at 10^-5 M after 48 hrs by sulforhodamine B assay; conditions: K562, 48 h, read-out: Activity
HL-60(TB) = assay: Growth inhibition of human HL-60(TB) cells after 48 hrs by sulforhodamine B assay; conditions: HL-60, 48 h; for CC50: read-out: LC50 (the source's name)
Outline: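 Leukemia suspension cells in RPMI 1640 with 5% FBS and 2 mM L-glutamine were plated at 5000–40,000 cells/well and grown 24 h. Five concentrations (0.01–100 µM) were given for 48 h at 37 °C. Settled cells were fixed with 80% TCA (16% final) and SRB-stained, read at 515 nm. GI50 came from dose–response curves against time-zero and control plates.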

COLO 205 = assay: Growth inhibition of human COLO205 cells assessed as cell growth at 10^-6 M after 48 hrs by sulforhodamine B assay; conditions: COLO 205, 48 h, read-out: Activity; outline: as §1
HOP-92 = assay: Growth inhibition of human HOP92 cells after 48 hrs by sulforhodamine B assay; conditions: HOP-92, 48 h; for CC50: read-out: LC50 (the source's name)
Outline: (§2)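 Adherent cells in RPMI 1640 with 5% FBS and 2 mM L-glutamine were plated at 5000–40,000 cells/well and grown 24 h. Five concentrations (0.01–100 µM, DMSO stock) were added for 48 h at 37 °C. Cells were fixed with cold TCA (10% final) and stained with SRB, read at 515 nm. GI50 came from log concentration–growth curves against time-zero and control plates.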

MDA-MB-435 = assay: Growth inhibition of human MDA-MB-435 cells assessed as cell growth at 10^-6 M after 48 hrs by sulforhodamine B assay; conditions: MDA-MB-435, 48 h, read-out: Activity
HOP-62 [4] = assay: Growth inhibition of human HOP62 cells assessed as cell growth at 10^-6 M after 48 hrs by sulforhodamine B assay; conditions: HOP-62, 48 h, read-out: Activity
Outline: (§3)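 Five-dose screen at NCI. Cells in RPMI 1640 with 5% FBS and 2 mM L-glutamine, seeded at 5000–40,000 cells/well and grown 24 h at 37 °C, 5% CO2 before dosing, with time-zero plates TCA-fixed. Drug diluted from DMSO stock to 0.01, 0.1, 1, 10 and 100 µM final, 48 h. Cells fixed with cold TCA (10% final), stained with 0.4% SRB and read at 515 nm. Percent growth from Tz, control and test absorbances; GI50, TGI and LC50 from dose-response curves.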

HOP-62 [5] = assay: Growth inhibition of human HOP62 cells assessed as cell growth at 10^-7 M after 48 hrs by sulforhodamine B assay; conditions: HOP-62, 48 h, read-out: Activity; outline: as §3
CAKI-1 = assay: Growth inhibition of human CAKI-1 cells assessed as cell growth at 10^-6 M after 48 hrs by sulforhodamine B assay; conditions: CAKI-1, 48 h, read-out: Activity; outline: as §1
[6] = Growth inhibition of human Hs 578T cells assessed as cell growth at 10^-8 M after 48 hrs by sulforhodamine B assay; conditions: read-out: Activity; outline: as §3
NCI-H23 = assay: Growth inhibition of human NCI-H23 cells after 48 hrs by sulforhodamine B assay; conditions: NCI-H23, 48 h; for CC50: read-out: LC50 (the source's name)
Outline: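 Five-dose NCI 60 screen at 0.01, 0.1, 1, 10 and 100 µM, 48 h exposure after 24 h preincubation, in RPMI 1640 with 5% FBS and 2 mM glutamine. Fixed with TCA (10% final for adherent cells, 16% for suspension cells), stained with SRB, A515 read. Percent growth uses time-zero (Tz), control and treated plates. GI50, TGI and LC50 are read from the dose-response curves.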

786-0 = assay: Growth inhibition of human 786-0 cells after 48 hrs by sulforhodamine B assay; conditions: 786-0, 48 h, read-out: LC50 (the source's name); outline: as §2
SNB-75 = assay: Growth inhibition of human SNB75 cells assessed as cell growth at 10^-4 M after 48 hrs by sulforhodamine B assay; conditions: SNB-75, 48 h, read-out: Activity
RXF 393 [7] = assay: Growth inhibition of human RXF393 cells assessed as cell growth at 10^-4 M after 48 hrs by sulforhodamine B assay; conditions: RXF 393, 48 h, read-out: Activity
[8] = Growth inhibition of human HCC2998 cells assessed as cell growth at 10^-7 M after 48 hrs by sulforhodamine B assay; conditions: HCC 2998, 48 h, read-out: Activity; outline: as §3
MCF7 = assay: Growth inhibition of human MCF7 cells assessed as cell growth at 10^-4 M after 48 hrs by sulforhodamine B assay; conditions: MCF7, 48 h, read-out: Activity
[9] = Growth inhibition of human HCC2998 cells after 48 hrs by sulforhodamine B assay; conditions: HCC 2998, 48 h; for CC50: read-out: LC50 (the source's name); outline: as §2
BT-549 = assay: Growth inhibition of human BT549 cells after 48 hrs by sulforhodamine B assay; conditions: BT-549, 48 h; for CC50: read-out: LC50 (the source's name); outline: as §2
OVCAR-4 = assay: Growth inhibition of human OVCAR4 cells assessed as cell growth at 10^-8 M after 48 hrs by sulforhodamine B assay; conditions: OVCAR-4, 48 h, read-out: Activity
MOLT-4 = assay: Growth inhibition of human MOLT4 cells assessed as cell growth at 10^-7 M after 48 hrs by sulforhodamine B assay; conditions: MOLT-4, 48 h, read-out: Activity
[10] = Growth inhibition of human NCI-ADR-RES cells assessed as cell growth at 10^-6 M after 48 hrs by sulforhodamine B assay; conditions: read-out: Activity
M14 = assay: Growth inhibition of human M14 cells assessed as cell growth at 10^-5 M after 48 hrs by sulforhodamine B assay; conditions: M14, 48 h, read-out: Activity
OVCAR-5 = assay: Growth inhibition of human OVCAR5 cells assessed as cell growth at 10^-6 M after 48 hrs by sulforhodamine B assay; conditions: OVCAR-5, 48 h, read-out: Activity
NCI-H226 = assay: Growth inhibition of human NCI-H226 cells assessed as cell growth at 10^-6 M after 48 hrs by sulforhodamine B assay; conditions: NCI-H226, 48 h, read-out: Activity

For `O=S(=O)(Nc1ccc(Cl)cc1)c1ccc2nc(-c3ccccc3)c(-c3ccccc3)nc2c1`, which growth at 1 µM (ACHN) is on record?
The growth at 1 µM was 96%.

What about the growth at 10 µM (T47D) of the same compound?
The growth at 10 µM was -20%.

And the growth at 0.01 µM (RXF 393 [1])?
Its growth at 0.01 µM is 97%.

And the growth at 0.1 µM (K562 [2])?
The growth at 0.1 µM was 98%.

And the growth at 10 µM (K562 [3])?
The growth at 10 µM was 11%.

And the GI50 (HL-60(TB))?
The GI50 was 2.09 µM.

What about the CC50 (HL-60(TB)) of the same compound?
The CC50 was > 100 µM.

And the growth at 1 µM (COLO 205)?
The growth at 1 µM was 103%.

What about the GI50 (HOP-92) of the same compound?
The GI50 was 2.03 µM.

What about the CC50 (HOP-92) of the same compound?
The CC50 was > 100 µM.

What about the growth at 1 µM (MDA-MB-435) of the same compound?
Its growth at 1 µM is 92%.

And the growth at 1 µM (HOP-62 [4])?
The growth at 1 µM was 105%.

And the growth at 0.1 µM (HOP-62 [5])?
The growth at 0.1 µM was 100%.

What about the growth at 1 µM (CAKI-1) of the same compound?
Its growth at 1 µM is 89%.

And the growth at 0.01 µM [6]?
The growth at 0.01 µM was 84%.

What about the TGI (NCI-H23) of the same compound?
The TGI was > 100 µM.

What about the CC50 (NCI-H23) of the same compound?
Its CC50 is > 100 µM.

And the CC50 (786-0)?
The CC50 was > 100 µM.

What about the growth at 100 µM (SNB-75) of the same compound?
The growth at 100 µM was 46%.

What about the growth at 100 µM (RXF 393 [7]) of the same compound?
The growth at 100 µM was 51%.

And the growth at 0.1 µM [8]?
The growth at 0.1 µM was 99%.

And the growth at 100 µM (MCF7)?
The growth at 100 µM was 76%.

What about the TGI [9] of the same compound?
Its TGI is > 100 µM.

And the CC50 [9]?
The CC50 was > 100 µM.

And the CC50 (BT-549)?
The CC50 was > 100 µM.

What about the growth at 0.01 µM (OVCAR-4) of the same compound?
Its growth at 0.01 µM is 85%.

What about the growth at 0.1 µM (MOLT-4) of the same compound?
Its growth at 0.1 µM is 94%.

And the growth at 1 µM [10]?
Its growth at 1 µM is 89%.

What about the growth at 10 µM (M14) of the same compound?
The growth at 10 µM was -27%.

And the growth at 1 µM (OVCAR-5)?
Its growth at 1 µM is 90%.

And the growth at 1 µM (NCI-H226)?
Its growth at 1 µM is 101%.

For `O=S(=O)(Nc1ccccn1)c1ccc2nc(-c3ccccc3)c(-c3ccccc3)nc2c1`, which growth at 1 µM (ACHN) is on record?
The growth at 1 µM was 94%.

And the growth at 10 µM (T47D)?
The growth at 10 µM was -22%.

What about the growth at 0.01 µM (RXF 393 [1]) of the same compound?
Its growth at 0.01 µM is 105%.

And the growth at 0.1 µM (K562 [2])?
The growth at 0.1 µM was 99%.

What about the growth at 10 µM (K562 [3]) of the same compound?
The growth at 10 µM was 9%.

What about the GI50 (HL-60(TB)) of the same compound?
The GI50 was 1.71 µM.

And the CC50 (HL-60(TB))?
Its CC50 is > 100 µM.

What about the growth at 1 µM (COLO 205) of the same compound?
The growth at 1 µM was 94%.

And the GI50 (HOP-92)?
The GI50 was 1.94 µM.

And the CC50 (HOP-92)?
Its CC50 is > 100 µM.

What about the growth at 1 µM (MDA-MB-435) of the same compound?
Its growth at 1 µM is 91%.

What about the growth at 1 µM (HOP-62 [4]) of the same compound?
Its growth at 1 µM is 115%.

And the growth at 0.1 µM (HOP-62 [5])?
Its growth at 0.1 µM is 101%.

And the growth at 1 µM (CAKI-1)?
Its growth at 1 µM is 102%.

What about the growth at 0.01 µM [6] of the same compound?
The growth at 0.01 µM was 93%.

What about the GI50 (NCI-H23) of the same compound?
Its GI50 is 2.45 µM.

What about the TGI (NCI-H23) of the same compound?
Its TGI is > 100 µM.

What about the CC50 (NCI-H23) of the same compound?
Its CC50 is > 100 µM.

What about the CC50 (786-0) of the same compound?
The CC50 was > 100 µM.

What about the growth at 100 µM (SNB-75) of the same compound?
The growth at 100 µM was 20%.

What about the growth at 100 µM (RXF 393 [7]) of the same compound?
The growth at 100 µM was 38%.

And the growth at 0.1 µM [8]?
Its growth at 0.1 µM is 100%.

And the growth at 100 µM (MCF7)?
Its growth at 100 µM is 40%.

What about the CC50 [9] of the same compound?
The CC50 was > 100 µM.

What about the GI50 (BT-549) of the same compound?
Its GI50 is 1.58 µM.

And the CC50 (BT-549)?
The CC50 was > 100 µM.

What about the growth at 0.01 µM (OVCAR-4) of the same compound?
The growth at 0.01 µM was 100%.

What about the growth at 0.1 µM (MOLT-4) of the same compound?
The growth at 0.1 µM was 95%.

What about the growth at 1 µM [10] of the same compound?
Its growth at 1 µM is 84%.

What about the growth at 10 µM (M14) of the same compound?
Its growth at 10 µM is -42%.

What about the growth at 1 µM (OVCAR-5) of the same compound?
Its growth at 1 µM is 104%.

And the growth at 1 µM (NCI-H226)?
The growth at 1 µM was 96%.
